The record followed here is ChEMBL document CHEMBL4834428.

Substrate in data set [1]: N#Cc1ccccc1CN1CC(C(N)=O)Oc2ccccc21
The settings on record: Homo sapiens; dose 400.0 nM, time 30.0 min.

Compound in data set [2]: N#Cc1ccccc1CN1CC(C(N)=O)Oc2ccccc21
Put plainly: Uncompetitive inhibition of His6-tagged SIRT1 (unknown origin) expressed in Escherichia coli BL21 (DE3) assessed as change in Vmax at 800 nM measured every 2 mins for 30 mins in presence of NAD+ and ATP by […] based Michaelis-Menten analysis (reference value: 860 to 1326 AU/min). The note with it: Homo sapiens. An outline of the steps: (§1)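 Continuous assay, triplicates: 100 nM His6-SirT1 catalytic domain, ~270 nM FLucK529ac, inhibitor 100–1600 nM in sirtuin buffer 2 plus luciferase buffer (0.5 mM ATP, 0.5 mM luciferin, pH 7.8).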

Compound in data set [3]: N#Cc1ccccc1CN1CC(C(N)=O)Oc2ccccc21
In words: Uncompetitive inhibition of His6-tagged SIRT1 (unknown origin) expressed in Escherichia coli BL21 (DE3) assessed as change in Km at 800 nM measured every 2 mins for 30 mins in presence of NAD+ and ATP by […] based Michaelis-Menten analysis (reference value: 54.3 to 57.6 uM). The settings on record: Homo sapiens. The essentials: as §1

Substrate in data set [4]: N#Cc1ccccc1CN1CC(C(N)=O)Oc2ccccc21
The note with it: Homo sapiens; dose 400.0 nM, time 30.0 min. This is another data set of the same source.

Substrate in data set [5]: N#Cc1ccccc1CN1CC(C(N)=O)Oc2ccccc21
The settings on record: Homo sapiens; dose 200.0 nM, time 30.0 min.

Compound in data set [6]: N#Cc1ccccc1CN1CC(C(N)=O)Oc2ccccc21
In words: Uncompetitive inhibition of His6-tagged SIRT1 (unknown origin) expressed in Escherichia coli BL21 (DE3) assessed as change in Vmax at 1600 nM measured every 2 mins for 30 mins in presence of NAD+ and ATP by […] based Michaelis-Menten analysis (reference value: 860 to 1326 AU/min). The note with it: Homo sapiens. An outline of the steps:
as §1

Substrate in data set [7]: N#Cc1ccccc1CN1CC(C(N)=O)Oc2ccccc21
The note with it: Homo sapiens; dose 100.0 nM, time 30.0 min.

Compound in data set [8]: N#Cc1ccccc1CN1CC(C(N)=O)Oc2ccccc21
In words: Uncompetitive inhibition of His6-tagged SIRT1 (unknown origin) expressed in Escherichia coli BL21 (DE3) assessed as change in Km at 1600 nM measured every 2 mins for 30 mins in presence of NAD+ and ATP by […] based Michaelis-Menten analysis (reference value: 54.3 to 57.6 uM). The settings on record: Homo sapiens. The essentials: as §1

Substrate in data set [9]: N#Cc1ccccc1CN1CC(C(N)=O)Oc2ccccc21
The settings on record: Homo sapiens; dose 100.0 nM, time 30.0 min. This is another data set of the same source.

Substrate in data set [10]: N#Cc1ccccc1CN1CC(C(N)=O)Oc2ccccc21
The settings on record: Homo sapiens; dose 200.0 nM, time 30.0 min. This is another data set of the same source.

B1: NAD-dependent protein deacetylase sirtuin-1 (Homo sapiens), Q96EB6 (protein)
chain: MADEAALALQPGGSPSAAGADREAASSPAGEPLRKRPRRDGPGLERSPGEPGGAAPEREVPAAARGCPGAAAAALWREAEAEAAAAGGEQEAQATAAAGEGDNGPGLQGPSREPPLADNLYDEDDDDEGEEEEEAAAAAIGYRDNLLFGDEIITNGFHSCESDEEDRASHASSSDWTPRPRIGPYTFVQQHLMIGTDPRTILKDLLPETIPPPELDDMTLWQIVINILSEPPKRKKRKDINTIEDAVKLLQECKKIIVLTGAGVSVSCGIPDFRSRDGIYARLAVDFPDLPDPQAMFDIEYFRKDPRPFFKFAKEIYPGQFQPSLCHKFIALSDKEGKLLRNYTQNIDTLEQVAGIQRIIQCHGSFATASCLICKYKVDCEAVRGDIFNQVVPRCPRCPADEPLAIMKPEIVFFGENLPEQFHRAMKYDKDEVDLLIVIGSSLKVRPVALIPSSIPHEVPQILINREPLPHLHFDVELLGDCDVIINELCHRLGGEYAKLCCNPVKLSEITEKPPRTQKELAYLSELPPTPLHVSEDSSSPERTSPPDSSVIVTLLDQAAKSNDDLDVSESKGCMEEKPQEVQTSRNVESIAEQMENPDLKNVGSSTGEKNERTSVAGTVRKCWPNRVAKEQISRRLDGNQYLFLPPNRYIFHGAEVYSDSEDDVLSSSSCGSNSDSGTCQSPSLEEPMEDESEIEEFYNGLEDEPDVPERAGGAGFGTDGDDQEAINEAISVKQEVTDMNYPSNKS
As to B1, the Michaelis-Menten constant (Km) in data set [1] was 23.8 µM; in [3], 10 µM; in data set [8], 4.9 µM; in data set [9] it was 47.7 µM; in data set [10] it was 34.6 µM. Moreover, the Vmax in [2] was 304 AU/min; in data set [4], 522 AU/min; in data set [5] it was 673 AU/min; in data set [6] it was 208 AU/min; in [7], 864 AU/min.

The Km is the concentration of substrate that gives half-maximal velocity.
